Measurements reported in ChEMBL document CHEMBL1125234, “Novel pyrrolo[2,3-d]pyrimidine antifolates: synthesis and antitumor activities” (J Med Chem, 1991).
Values after ≈ are worked out from the molar mass of the structure shown.

Tests used:
[1] = In vitro growth inhibitory activity against KB human epidermoid carcinoma cells.; type: functional
Method in brief: (§1)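 Cells seeded at 1 × 10^4 cells/mL in 96-well plates, MEM with 10% fetal calf serum, 37 °C, 5% CO₂, 24 h. Antifolate added in 10% MEM at final 0.15-80 ng/mL, then culture continued 72 h at 37 °C. Cell number estimated by MTT; IC50 taken as concentration giving 50% growth inhibition. Means ± SE of three experiments.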

A549 = experiment: In vitro growth inhibitory activity against A549 human nonsmall cell lung carcinoma cells.; type: functional, cell-based; method in brief: as §1

| Compound | IC50 [1] | IC50 (A549) |
| --- | --- | --- |
| Nc1nc(N)c2c(CCCc3ccc(C(=O)N[C@H](CCC(=O)O)C(=O)O)cc3)c[nH]c2n1 | 0.27 ng/mL (≈ 0.613 nM) | 4.5 ng/mL (≈ 10.2 nM) |
| Nc1nc(N)c2c(n1)NCC2CCCc1ccc(C(=O)N[C@H](CCC(=O)O)C(=O)O)cc1 (stereo not given in full) | 0.49 ng/mL (≈ 1.11 nM) | 4.9 ng/mL (≈ 11.1 nM) |
| CC(CCC1CNc2nc(N)nc(N)c21)c1ccc(C(=O)N[C@H](CCC(=O)O)C(=O)O)cc1 (stereo not given in full) | 0.3 ng/mL (≈ 0.657 nM) | 1.6 ng/mL (≈ 3.5 nM) |
| CC(CCc1c[nH]c2nc(N)nc(N)c12)c1ccc(C(=O)N[C@H](CCC(=O)O)C(=O)O)cc1 (stereo not given in full) | 0.59 ng/mL (≈ 1.3 nM) | 2.3 ng/mL (≈ 5.06 nM) |
| CN(Cc1cnc2nc(N)nc(N)c2n1)c1ccc(C(=O)N[C@@H](CCC(=O)O)C(=O)O)cc1 [METHOTREXATE] | 5.02 ng/mL (≈ 11 nM) | 35 ng/mL (≈ 77 nM) |
